Test results from ChEMBL document CHEMBL1123497, “Structure-activity studies of 4,6-disubstituted 2-(morpholinocarbonyl)furo[3,2-b]indole derivatives with analgesic and antiinflammatory activities” (1986).

Assays:
Type in all cases: functional
[1] = organism: Mus musculus; test: Analgesic activity by acetic acid writhing assay in mice; design: concentration or dose not given beside the values
Procedure, shortened: (§1)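 Mice received drug orally 30 min before an ip injection of 0.7% acetic acid (10 mL/kg). Writhes were counted 10–20 min after injection, and % inhibition was taken against a control group. ED50 and 95% confidence limits came from the Litchfield–Wilcoxon method.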

[2] = system: Rattus norvegicus; test: Antiinflammatory activity by Carrageenan edema assay in rats; design: concentration or dose not given beside the values; unit not given here
Procedure, shortened: (§2)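 Groups of six male Wistar rats (130–170 g) were dosed orally 60 min before a subplantar injection of 0.5% λ-carrageenin suspension (0.1 mL/rat) into the left hind paw. Foot volume was measured every 60 min for 360 min, and % swelling was compared with controls. ED50 and 95% confidence limits came from Litchfield–Wilcoxon. Screening used % edema inhibition at 100 mg/kg po.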

[3] = organism: Mus musculus; test: Inhibition of acetic acid induced writhing in mice.; procedure, shortened: as §1
[4] = system: Rattus norvegicus; test: Compound was evaluated for antiinflammatory activity by Carrageenan edema assay in rats; procedure, shortened: as §2
[5] = organism: Rattus norvegicus; test: Compound was evaluated for analgesic activity in Adjuvant-induced arthritic pain test in rats
Procedure, shortened: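 Groups of six male SD rats (160–200 g) received 0.5% Mycobacterium butyricum suspension (0.1 mL/rat) intradermally into the distal tail. After 15–18 days, rats that vocalized on gentle flexion were dosed orally, and the pain response was checked every 60 min for 300 min. Absence of response counted as positive. ED50 and 95% confidence limits came from Litchfield–Wilcoxon.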

[6] = organism: Rattus norvegicus; test: Compound was evaluated for antipyretic activity in rats by yeast induced fever test
Procedure, shortened: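 Groups of six male Wistar rats (190–210 g) received 7.5% yeast suspension sc (10 mL/kg). Rats whose temperature rose by more than 1 °C were dosed orally 180 min later. Body temperature was recorded automatically every 60 min for 360 min, and % inhibition was compared with controls. ED50 and 95% confidence limits came from Litchfield–Wilcoxon.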

[7] = organism: Rattus norvegicus; test: Compound was evaluated for analgesic activity in Randall-Selitto test in inflamed foot rats
Procedure, shortened: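 Groups of six male Wistar rats (90–110 g) received 20% yeast suspension (0.1 mL/rat) subplantar into the right hind paw, then oral drug 120 min later. Pain threshold was read every 60 min for 240 min. A rise of more than 50% over the control group counted as positive. ED50 and 95% confidence limits came from Litchfield–Wilcoxon.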

[8] = organism: Mus musculus; test: Compound was evaluated for analgesic activity in Pressure test in mice
Procedure, shortened: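 Groups of 10 male ddY mice (19–24 g) were dosed orally, and pain threshold to pressure was measured every 30 min for 120 min. A postdrug threshold raised more than 50% over the predrug value counted as positive. ED50 and 95% confidence limits came from Litchfield–Wilcoxon.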

[9] = system: Rattus norvegicus; test: Compound was evaluated for antiinflammatory activity in rats by carrageenan edema test; procedure, shortened: as §2
[10] = organism: Rattus norvegicus; test: Compound was evaluated for analgesic activity in Randall-Selitto test in normal foot rats
[11] = organism: Mus musculus; test: Compound was evaluated for analgesic activity in Acetic acid writhing assay in mice; procedure, shortened: as §1

SMILES	Inhibition [1]	Inhibition [2]	ED50 [3]	other results
CC(C)COC(=O)n1c2cc(Cl)ccc2c2oc(C(=O)N3CCOCC3)cc21	2%	2		
COC(=O)n1c2cc(C(F)(F)F)ccc2c2oc(C(=O)N3CCOCC3)cc21	1%	1		
CCCCOC(=O)n1c2ccccc2c2oc(C(=O)N3CCOCC3)cc21	1%	1		
COc1ccc2c3oc(C(=O)N4CCOCC4)cc3n(C(=O)OCC(C)C)c2c1	3%	1		
CCOC(=O)n1c2cc(C(F)(F)F)ccc2c2oc(C(=O)N3CCOCC3)cc21	3%	3	35.6 mg/kg	
CCOC(=O)n1c2ccccc2c2oc(C(=O)N3CCOCC3)cc21	1%	1		
CCCCCn1c2cc(C(F)(F)F)ccc2c2oc(C(=O)N3CCOCC3)cc21	3%	3	10.9 mg/kg	
COC(=O)n1c2cc(F)ccc2c2oc(C(=O)N3CCOCC3)cc21	1%	1		
CC(C)OC(=O)n1c2cc(Cl)ccc2c2oc(C(=O)N3CCOCC3)cc21	3%	3	21.4 mg/kg	
CC(C)OC(=O)n1c2cc(C(F)(F)F)ccc2c2oc(C(=O)N3CCOCC3)cc21	3%	3	4.7 mg/kg	
CCCOC(=O)n1c2cc(C)ccc2c2oc(C(=O)N3CCOCC3)cc21	2%	1		
CCOC(=O)n1c2cc(C)ccc2c2oc(C(=O)N3CCOCC3)cc21	2%	3		
CC(C)COC(=O)n1c2ccccc2c2oc(C(=O)N3CCOCC3)cc21	1%	1		
COC(=O)n1c2ccccc2c2oc(C(=O)N3CCOCC3)cc21	1%			Inhibition [4]: 2%
CC(C)CC(=O)n1c2cc(C(F)(F)F)ccc2c2oc(C(=O)N3CCOCC3)cc21	3%	3	6 mg/kg	
CCCCCCCCn1c2cc(C(F)(F)F)ccc2c2oc(C(=O)N3CCOCC3)cc21		3		
CCCCOC(=O)n1c2cc(Cl)ccc2c2oc(C(=O)N3CCOCC3)cc21	3%	2		
CCCCCCn1c2cc(C(F)(F)F)ccc2c2oc(C(=O)N3CCOCC3)cc21	3%	3	7.7 mg/kg	
CCCCOC(=O)n1c2cc(C)ccc2c2oc(C(=O)N3CCOCC3)cc21	2%	1		
CCCOC(=O)n1c2ccccc2c2oc(C(=O)N3CCOCC3)cc21	1%	1		
CC(C)C(=O)n1c2cc(C(F)(F)F)ccc2c2oc(C(=O)N3CCOCC3)cc21	3%	3	7.3 mg/kg	
CCCOC(=O)n1c2cc(Cl)ccc2c2oc(C(=O)N3CCOCC3)cc21	2%	2		
CCCCOC(=O)n1c2cc(OC)ccc2c2oc(C(=O)N3CCOCC3)cc21	2%	1		
CCCCC(CC)C(=O)n1c2cc(C(F)(F)F)ccc2c2oc(C(=O)N3CCOCC3)cc21 (stereo unspecified)	3%	3	0.7 mg/kg	ED50 [5]: 1.7 mg/kg; ED50 [6]: 0.059 mg/kg; ED50 [7]: 1.7 mg/kg; ED50 [8]: 7 mg/kg; ED50 [9]: 5.4 mg/kg; ED50 [10]: 5.9 mg/kg; ED50 [11]: 0.7 mg/kg
CCOC(=O)n1c2cc(OC)ccc2c2oc(C(=O)N3CCOCC3)cc21	1%	1		
CCCCCCCCC(=O)n1c2cc(C(F)(F)F)ccc2c2oc(C(=O)N3CCOCC3)cc21	3%	2		
CC(C)OC(=O)n1c2ccccc2c2oc(C(=O)N3CCOCC3)cc21	2%	2		

SMILES	Inhibition [1]	Inhibition [2]	ED50 [3]	other results
CC(C)CCn1c2cc(C(F)(F)F)ccc2c2oc(C(=O)N3CCOCC3)cc21	3%	3	5.1 mg/kg	
CC(C)OC(=O)n1c2cc(F)ccc2c2oc(C(=O)N3CCOCC3)cc21	2%	1		
CCCOC(=O)n1c2cc(C(F)(F)F)ccc2c2oc(C(=O)N3CCOCC3)cc21	3%	3	34.6 mg/kg	
COC(=O)n1c2cc(Cl)ccc2c2oc(C(=O)N3CCOCC3)cc21	1%	1		
CCCCOC(=O)n1c2cc(C(F)(F)F)ccc2c2oc(C(=O)N3CCOCC3)cc21	3%	3	21.4 mg/kg	
O=C(Cn1c(=O)sc2ccc(Cl)cc21)N1CCN(CCO)CC1 [TIARAMIDE]			74 mg/kg	ED50 [5]: 176 mg/kg; ED50 [6]: 171 mg/kg; ED50 [7]: 94.6 mg/kg; ED50 [8]: 116 mg/kg; ED50 [9]: 119 mg/kg; ED50 [10]: > 160 mg/kg
CCOC(=O)n1c2cc(Cl)ccc2c2oc(C(=O)N3CCOCC3)cc21	1%	2		
COC(=O)n1c2cc(OC)ccc2c2oc(C(=O)N3CCOCC3)cc21	1%	1		
CCCOC(=O)n1c2cc(F)ccc2c2oc(C(=O)N3CCOCC3)cc21	2%	1		
CC(C)CCCn1c2cc(C(F)(F)F)ccc2c2oc(C(=O)N3CCOCC3)cc21	3%	3	6 mg/kg	
CC(C)Cn1c2cc(C(F)(F)F)ccc2c2oc(C(=O)N3CCOCC3)cc21	2%	3		
CCCCn1c2cc(C(F)(F)F)ccc2c2oc(C(=O)N3CCOCC3)cc21	3%	3	29.5 mg/kg	
COc1ccc2c3oc(C(=O)N4CCOCC4)cc3n(C(=O)OC(C)C)c2c1	2%	1		
Cc1ccc2c3oc(C(=O)N4CCOCC4)cc3n(C(=O)OCC(C)C)c2c1	2%	2		
COC(=O)n1c2cc(O)ccc2c2oc(C(=O)N3CCOCC3)cc21	1%	1		
Cc1ccc2c3oc(C(=O)N4CCOCC4)cc3n(C(=O)OC(C)C)c2c1	3%	3	26 mg/kg	
CC(C)=CCn1c2cc(C(F)(F)F)ccc2c2oc(C(=O)N3CCOCC3)cc21	3%	3	10.1 mg/kg	
CCCOC(=O)n1c2cc(OC)ccc2c2oc(C(=O)N3CCOCC3)cc21	2%	1		
CCOC(=O)n1c2cc(O)ccc2c2oc(C(=O)N3CCOCC3)cc21	2%	1		
CCCCCCCn1c2cc(C(F)(F)F)ccc2c2oc(C(=O)N3CCOCC3)cc21	3%	3	17.8 mg/kg	
CCOC(=O)n1c2cc(F)ccc2c2oc(C(=O)N3CCOCC3)cc21	1%	1		
COC(=O)n1c2cc(C)ccc2c2oc(C(=O)N3CCOCC3)cc21	1%	2		
CC(C)COC(=O)n1c2cc(F)ccc2c2oc(C(=O)N3CCOCC3)cc21	2%	1		
CC(C)(C)C(=O)n1c2cc(C(F)(F)F)ccc2c2oc(C(=O)N3CCOCC3)cc21	3%	1		
CCCCC(=O)n1c2cc(C(F)(F)F)ccc2c2oc(C(=O)N3CCOCC3)cc21	3%	3	34.5 mg/kg	
CC(C)COC(=O)n1c2cc(C(F)(F)F)ccc2c2oc(C(=O)N3CCOCC3)cc21	2%	2		
CCCCOC(=O)n1c2cc(F)ccc2c2oc(C(=O)N3CCOCC3)cc21	2%	1		
